Activity calls are given as the source filed them.
Legend:
[1] = Antiproliferative activity against human SKOV3-MDR1-M6/6 cells by SRB assay; format: functional, cell-based
Outline: (§1)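 Antiproliferative IC50s were measured by SRB assay in isogenic cell-line pairs. For Pgp-mediated resistance, the pair was parental SK-OV-3 ovarian cancer cells and Pgp-expressing SK-OV-3 MDR-1-M6/6 cells. For βIII-tubulin-mediated resistance, the pair was parental HeLa cells and βIII-tubulin-expressing HeLa cells.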

HeLa [2] = assay: Antiproliferative activity against human HeLa cells expressing beta3-tubulin by SRB assay; format: functional, cell-based; outline: as §1
HeLa [3] = assay: Resistance index, ratio of IC50 for antiproliferative activity against human HeLa cells expressing beta3-tubulin cells to IC50 for antiproliferative activity against human HeLa cells; format: functional
Outline: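 Relative resistance (Rr) was calculated as the SRB IC50 in βIII-tubulin-expressing HeLa cells divided by the SRB IC50 in parental HeLa cells.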

SK-OV-3 = assay: Antiproliferative activity against human SKOV3 cells by SRB assay; format: functional, cell-based; outline: as §1
[4] = Inhibition of bovine brain tubulin assembly; parameters: species or system Bos taurus
[5] = Resistance index, ratio of IC50 for antiproliferative activity against human SKOV3-MDR1-M6/6 cells to IC50 for antiproliferative activity against human SKOV3 cells; format: functional
Outline: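 Relative resistance (Rr) was calculated as the SRB IC50 in Pgp-expressing SK-OV-3 MDR-1-M6/6 cells divided by the SRB IC50 in parental SK-OV-3 cells.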

[6] = Induction of microtubule depolymerization in rat A10 cells assessed as cellular microtubule loss incubated for 18 hrs by indirect immunofluorescence assay; format: cell-based; settings: A10, 18 h
Outline: (§2)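 Cellular microtubule loss was scored. EC50 was defined as the concentration causing 50% loss of cellular microtubules.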

MDA-MB-435 = assay: Antiproliferative activity against human MDA-MB-435 cells by SRB assay; format: functional, cell-based
Outline: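 Proliferation of MDA-MB-435 melanoma cells was read by sulforhodamine B (SRB) assay. IC50 was taken as the concentration causing 50% inhibition of proliferation.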

HeLa [7] = assay: Antiproliferative activity against human HeLa cells by SRB assay; format: functional, cell-based; outline: as §1
[8] = Ratio of EC50 for induction of microtubule depolymerization in rat A10 cells to IC50 for antiproliferative activity against human MDA-MB-435 cells
Bos taurus = species on record: Bos taurus; assay: Inhibition of [3H]colchicine binding to bovine brain tubulin at 5 uM
Rattus norvegicus = species on record: Rattus norvegicus; assay: Induction of microtubule depolymerization in rat A10 cells assessed as cellular microtubule loss up to 40 uM incubated for 18 hrs by indirect immunofluorescence assay; format: cell-based; outline: as §2

IC50 (HeLa [2]) [nM]	IC50 (SK-OV-3) [nM]	IC50 [4] [nM]	EC50 [6] [nM]	IC50 (MDA-MB-435) [nM]	IC50 (HeLa [7]) [nM]	inhibition (Bos taurus) [%]	SMILES	IC50 [1] [nM]	Ratio IC50 (HeLa [3])	Ratio IC50 [5]	Ratio [8]	Activity (Rattus norvegicus)
31.8	60.5	1200	130	33.9	50.5	67	COc1ccc(N(C)c2nc(C)nc3[nH]c4ccccc4c23)cc1	78	0.6	1.3	3.8	–
–	–	–	1400	220	–	–	COc1ccc(N(C)c2nc(N)nc3[nH]c4cccc(C)c4c23)cc1	–	–	–	6.5	–
–	–	–	–	3900	–	–	COc1ccc(N(C)c2nc(N)nc3[nH]c4cccc(Cl)c4c23)cc1	–	–	–	–	inactive
–	–	–	3700	271	–	–	COc1ccc2c(c1)CCCN2c1nc(N)nc2[nH]c3cccc(Cl)c3c12	–	–	–	15	–
99.5	173	2300	1200	130	142	62	COc1ccc(N(C)c2ncnc3[nH]c4ccccc4c23)cc1	224	0.8	1.4	9.2	–
78.4	156	2300	1100	89.1	118	67	CSc1ccc(N(C)c2nc(N)nc3[nH]c4ccccc4c23)cc1	160	0.7	1	12	–
87	83.2	2200	150	54.4	72.1	71	COc1ccc2c(c1)CCCN2c1nc(N)nc2[nH]c3ccccc3c12	135	1.2	1.6	2.8	–

— ChEMBL document CHEMBL4033743, “Design, synthesis, and structure-activity relationships of pyrimido[4,5-b]indole-4-amines as microtubule depolymerizing agents that are effective against multidrug resistant cells” (Bioorg Med Chem Lett, 2017)
